The nature of data set [1]: Selectivity index, Ratio of CC50 for human MT4 cells to EC50 for HIV1 3B. Format: functional. The method in brief: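 SI is CC50 in mock-infected MT-4 cells divided by EC50 against HIV-1 IIIB. Both come from the same 4-day MTT assay run in parallel in infected (MOI 0.02) and uninfected cells, each as the mean of at least two experiments.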
Data set [2] can be described thus: Cytotoxicity against human MT4 cells after 4 days by MTT assay. The class given is cell-based. The method in brief: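 Uninfected MT-4 cells were run in parallel with the antiviral assay, exposed to serial compound concentrations (DMSO stocks, 10 mg/ml) for 4 days at 37 °C, with viability read by MTT. CC50 is the concentration cutting mock-infected cell viability by 50%. ">" marks the highest concentration tested that was still non-cytotoxic. Values are means of at least two experiments.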
(In general: Formazan colour is commonly taken as a measure of viable cells.)

The subject of data set [3] is Human immunodeficiency virus 1. Description: Antiviral activity against HIV1 3B assessed as inhibition of virus-induced cytopathogenicity in MT4 cells after 4 days by MTT assay. The conditions noted are these: Human immunodeficiency virus 1, 3B, MT4, 96 h. Format: functional, organism-based. The method in brief: (§1)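 MT-4 cells at 1 × 10⁵ cells/mL infected at MOI 0.02, then immediately plated into wells holding serial concentrations of compound (DMSO stocks, 10 mg/ml). Incubated 4 days at 37 °C, then viable cells read by MTT. EC50 is the concentration protecting 50% of infected cells from viral cytopathicity. Values are means of at least two separate experiments.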

In data set [4] the test system is Human immunodeficiency virus 2. Description: Antiviral activity against HIV2 ROD assessed as inhibition of virus-induced cytopathogenicity in MT4 cells after 4 days by MTT assay. Format: functional, organism-based. In short, it runs like this:
as §1

Calls of active or inactive are those of the source. The calls are words filed in the database; no cut-off is given here. Bounds are passed on as bounds.

As a reminder, the CC50 is the concentration giving 50% cytotoxicity. Lower therefore signals greater toxicity to the cells. The term EC50 denotes the midpoint of the concentration-response curve. On to `O=C1c2sccc2N(Cc2ccc(Cl)cc2Cl)S(=O)(=O)N1Cc1ccccc1`, for which the “Ratio CC50/EC50” value in data set [1] worked out at 5. The CC50 at 96 h in data set [2] was 247 µM. Also, the EC50 in data set [3] came out at 52.1 µM. Besides, the outcome in data set [4] was inactive.
As for `O=C1c2sccc2N(Cc2ccc([N+](=O)[O-])cc2)S(=O)(=O)N1Cc1ccccc1`, the “Ratio CC50/EC50” value in data set [1] was less than 1. This compound also gave a 50% cytotoxic concentration (CC50) at 96 h in data set [2] of 268 µM. Moreover, in data set [3], the EC50 was more than 268 µM. The outcome in data set [4] was inactive.
In the case of `O=C1c2sccc2N(Cc2ccccc2Br)S(=O)(=O)N1Cc1ccccc1`, in data set [1], the “Ratio CC50/EC50” value is more than 37. In addition, the half-maximal cytotoxic concentration (CC50) at 96 h in data set [2] was more than 270 µM. For the same compound, the EC50 in data set [3] came out at 7.3 µM. The result in data set [4] was inactive.
For `O=C1c2sccc2N(Cc2ccc(Cl)cc2)S(=O)(=O)N1Cc1ccccc1` the same measures were less than 1, 8.2 µM, more than 8.2 µM and “inactive”.
In the case of `N#Cc1cccc(CN2c3ccsc3C(=O)N(Cc3ccccc3)S2(=O)=O)c1`, the “Ratio CC50/EC50” value in data set [1] is more than 76. This compound came in with a CC50 at 96 h in data set [2] of more than 306 µM. Besides, the 50% effective concentration (EC50) in data set [3] is 4 µM. In addition, in data set [4], the result was inactive.
Turning to `Cc1cn([C@H]2C[C@H](N=[N+]=[N-])[C@@H](CO)O2)c(=O)[nH]c1=O` [ZIDOVUDINE], the “Ratio CC50/EC50” value in data set [1] is 50587. The compound further yielded a cytotoxic concentration (CC50) at 96 h in data set [2] of 35.6 µM. Further, in data set [3], the EC50 stood at 0.0007 µM.
For `N#CCN1c2ccsc2C(=O)N(Cc2ccccc2)S1(=O)=O`, the “Ratio CC50/EC50” value in data set [1] is on record as less than 1. Moreover, the CC50 at 96 h in data set [2] stood at 5.7 µM. For the same compound, in data set [3], the EC50 is more than 5.7 µM. Further, the result in data set [4] was inactive.
For `N#Cc1ccccc1CN1c2ccsc2C(=O)N(Cc2ccccc2)S1(=O)=O` the same measures were more than 59, more than 306 µM, 5.1 µM and “inactive”.
Turning to `O=C1c2sccc2N(Cc2ccccc2Cl)S(=O)(=O)N1Cc1ccccc1`, the “Ratio CC50/EC50” value in data set [1] is on record as more than 62. This compound yielded a half-maximal cytotoxic concentration (CC50) at 96 h in data set [2] of more than 299 µM. The 50% effective concentration (EC50) in data set [3] came out at 4.8 µM. The result in data set [4] was inactive.
Regarding `O=C1N(Cc2ccccc2Cl)c2cscc2S(=O)(=O)N1Cc1ccccc1`, the “Ratio CC50/EC50” value in data set [1] was more than 1190. This compound returned a CC50 at 96 h in data set [2] of more than 119 µM. In data set [3], the EC50 was determined as 0.1 µM.
Take `CN1c2ccsc2C(=O)N(Cc2ccccc2)S1(=O)=O`: the “Ratio CC50/EC50” value in data set [1] amounted to 3. This compound also returned a CC50 at 96 h in data set [2] of 202 µM. Moreover, the 50% effective concentration (EC50) in data set [3] came to 71 µM. Besides, the result in data set [4] was inactive.
`O=C1c2sccc2N(Cc2ccccc2)S(=O)(=O)N1Cc1ccccc1`: in data set [1], the “Ratio CC50/EC50” value is on record as less than 1. In data set [2], this compound had a CC50 at 96 h of 37.5 µM. Further, in data set [3], the half-maximal effective concentration (EC50) was more than 37.5 µM. Moreover, the outcome in data set [4] was inactive.
On to `O=C1c2sccc2N(Cc2ccc(Br)cc2)S(=O)(=O)N1Cc1ccccc1`, for which the “Ratio CC50/EC50” value in data set [1] is less than 1. Also, the cytotoxic concentration (CC50) at 96 h in data set [2] came to 6.6 µM. The concentration for a half-maximal effect (EC50) in data set [3] was more than 6.6 µM. For the same compound, in data set [4], the result was inactive.
Take `N#Cc1ccc(CN2c3ccsc3C(=O)N(Cc3ccccc3)S2(=O)=O)cc1`: in data set [1], the “Ratio CC50/EC50” value is listed as less than 1. In data set [2], the CC50 at 96 h is 8.5 µM. In data set [3], the EC50 was more than 8.5 µM. In data set [4], the result was inactive.
For the compound `O=C1c2sccc2NS(=O)(=O)N1Cc1ccccc1`, in data set [1], the “Ratio CC50/EC50” value was less than 1. Further, half-maximal cytotoxicity in data set [2] (CC50 at 96 h) was put at 374 µM. Further, in data set [3], the concentration giving a half-maximal response (EC50) is more than 374 µM. For the same compound, the result in data set [4] was inactive.
On to `N#CCN1C(=O)N(Cc2ccccc2)S(=O)(=O)c2cscc21`, for which the “Ratio CC50/EC50” value in data set [1] was 559. Also, the CC50 at 96 h in data set [2] amounted to 503 µM. Further, the EC50 in data set [3] is 0.9 µM.
As for `Cc1ccnc2c1NC(=O)c1cccnc1N2C1CC1` [NEVIRAPINE], the “Ratio CC50/EC50” value in data set [1] is listed as 22767. In data set [2], this compound came in with a half-maximal cytotoxic concentration (CC50) at 96 h of 683 µM. Moreover, the concentration for a half-maximal effect (EC50) in data set [3] turned out to be 0.03 µM.
For `O=C1c2sccc2N(Cc2cccc(Cl)c2)S(=O)(=O)N1Cc1ccccc1`, the “Ratio CC50/EC50” value in data set [1] is given as more than 51. The compound further yielded a CC50 at 96 h in data set [2] of more than 299 µM. Besides, the EC50 in data set [3] is 5.9 µM. For the same compound, in data set [4], the result was inactive.

The record behind these values is ChEMBL document CHEMBL1143912, “Synthesis and anti-HIV evaluation of novel 1,3-disubstituted thieno[3,2-c][1,2,6]thiadiazin-4(3H)-one 2,2-dioxides(TTDDs)” (Bioorg Med Chem, 2008).
